Our source for the folding enthalpy and Tm values is the array DNA melting data of Ke et al. (doi:10.1101/2024.01.08.574731).

The nature of series [1]: folding enthalpy; higher = less favourable; fluorescence melt of hairpins on a sequencing array, two-state fit. The settings on record: sodium 0.088 M. The procedure, abridged:
(§1)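 Hairpins were imaged by Cy3 fluorescence on a sequenced MiSeq flow cell with annealed Cy3 and quencher oligos, in 50 mM Na-HEPES pH 8.0, 25 mM NaCl, in 2.5 °C steps up to 60 °C. Bootstrapped two-state fits of normalised signals gave melting temperature and folding enthalpy. Four replicates were combined by inverse variance, and fitted temperatures were raised by 9.35 °C to match UV melts.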

Series [2] is described as follows: melting temperature; fluorescence melt of hairpins on a sequencing array, two-state fit, raised by 9.35 °C to match UV melts. To be noted: sodium 0.088 M. The procedure, abridged: as §1

On to GCACACCGAAAGGTATGC (((.(((....))).))), for which, in series [1], the folding enthalpy was -32.8 kcal/mol. Also, in series [2], the Tm worked out at 50.8 °C.
As for GCACACCGAAAGGTCTGC (((.(((....))).))), the folding enthalpy in series [1] was -26.5 kcal/mol. In series [2], the Tm was 47 °C.
On the same counts, the results for GCACACGAAAGTGAGTGC ((((((....)))..))) are -30.9 kcal/mol and 51.7 °C.
For GCACACGCGAAAGCGTGC (((..(((....)))))), the folding enthalpy in series [1] was -5.12 kcal/mol. Further, the Tm in series [2] is 45 °C.
On the same counts, the results for GCACACGGAAACATGCGC ((.((.(....).)).)) are -19.6 kcal/mol and 30.2 °C.
On to GCACACGGAAACGTATGC (((.(((....))).))), for which the folding enthalpy in series [1] was -28 kcal/mol. In series [2], the Tm was found to be 45.2 °C.
On the same counts, the results for GCACACGGAAACGTGTAC (.(((((....))))).) are -13.8 kcal/mol and 41.2 °C.
On the same counts, the results for GCACAGCGAAAGCAGTGC ((((.((....)).)))) are -34.1 kcal/mol and 69.2 °C.
On the same counts, the results for GCACAGCGAAAGCCATGC (((..((....))..))) are -11.9 kcal/mol and 38 °C.
For GCACAGCGAAAGCCGAGC ((.(.((....)).).)), the folding enthalpy in series [1] was -12.6 kcal/mol. In series [2], the Tm is 39.3 °C.
For GCACAGCGAAAGCCGTGC ((((.((....)).)))) the same measures were -24.4 kcal/mol and 65.6 °C.
Take GCACAGCGAAAGCGGGGC ((.(.((....)).).)): the folding enthalpy in series [1] is -34.6 kcal/mol. In addition, the Tm in series [2] was 65.9 °C.
As for GCACAGCGAAAGCTAGGC ((..(((....)))..)), the folding enthalpy in series [1] was -15.4 kcal/mol. Further, in series [2], the Tm is 45.2 °C.
For GCACAGCGAAAGCTCCGC ((..(((....)))..)) the same measures were -9.89 kcal/mol and 28.1 °C.
On the same counts, the results for GCACAGCGAAAGCTTCGC ((..(((....)))..)) are -12.4 kcal/mol and 39.8 °C.
GCACAGGAAACTGTGC ((((((....)))))): in series [1], the folding enthalpy is -36.1 kcal/mol. The Tm in series [2] turned out to be 67 °C.
On the same counts, the results for GCACAGGGAAACCCGTGC ((((.((....)).)))) are -36.8 kcal/mol and 55.4 °C.
On the same counts, the results for GCACAGGGAAACCTACGC ((..(((....)))..)) are -15.8 kcal/mol and 34.9 °C.
For GCACAGGGAAACCTATGC (((.(((....))).))), the folding enthalpy in series [1] was -24.2 kcal/mol. For the same sequence, in series [2], the Tm is 37.1 °C.
For GCACAGGGAAACCTGCAC (..((((....))))..) the same measures were -10.3 kcal/mol and 28.4 °C.
For GCACAGTCGAAAGACTGC (((..(((....)))))) the same measures were -8.86 kcal/mol and 39.3 °C.
For GCACATCGAAAGATCTGC (((.(((....))).))) the same measures were -28.3 kcal/mol and 36 °C.
For the sequence GCACATGGAAACATGCAC (..((((....))))..), the folding enthalpy in series [1] is -15.2 kcal/mol. Moreover, the Tm in series [2] is 28.2 °C.
For GCACATGGAAACATGCGC ((.((((....)))).)) the same measures were -48.8 kcal/mol and 49.9 °C.
Turning to GCACCACGAAAGTGATGC (((.(((....))).))), the folding enthalpy in series [1] was -36.5 kcal/mol. Further, in series [2], the Tm was 55.7 °C.
For GCACCACGAAAGTGTGC (((.(((....)))))) the same measures were -34.6 kcal/mol and 58.6 °C.
For GCACCACGAAAGTGTTGC (((.(((....))).))) the same measures were -35.9 kcal/mol and 52.6 °C.
On the same counts, the results for GCACCAGGAAACCGGTGC (((((.(....).))))) are -42.4 kcal/mol and 58.3 °C.
Turning to GCACCAGGAAACTGGCGC ((.((((....)))).)), in series [1], the folding enthalpy was -41.4 kcal/mol. Moreover, in series [2], the Tm was 55.6 °C.
For GCACCATCGAAAGATTGC (((..(((....)))))) the same measures were -20 kcal/mol and 29.1 °C.
As to GCACCCGAAAGGGCCTGC ((((((....)))..))), in series [1], the folding enthalpy was -13.4 kcal/mol. Moreover, the Tm in series [2] was 34.5 °C.
For GCACCCTCGAAAGAGTGC (((..(((....)))))) the same measures were -23.1 kcal/mol and 41.6 °C.
On the same counts, the results for GCACCGCGAAAGCACTGC (((..((....))..))) are -8.63 kcal/mol and 31.2 °C.
On the same counts, the results for GCACCGCGAAAGCGGAGC ((.((((....)))).)) are -16.4 kcal/mol and 69 °C.
Turning to GCACCGCGAAAGCGTCGC ((..(((....)))..)), in series [1], the folding enthalpy was -12.8 kcal/mol. The Tm in series [2] was determined as 41.2 °C.
On the same counts, the results for GCACCGGCGAAAGCCTGC (((..(((....)))))) are -12.6 kcal/mol and 39.1 °C.
For GCACCGGGAAACCGACGC ((..(((....)))..)) the same measures were -24.1 kcal/mol and 38 °C.
On the same counts, the results for GCACCGGGAAACCGGCAC (..((((....))))..) are -8.06 kcal/mol and 28.3 °C.
GCACCTCCGAAAGGATGC (((..(((....)))))): the folding enthalpy in series [1] was -21.9 kcal/mol. Also, the Tm in series [2] worked out at 36.5 °C.
Turning to GCACCTGGAAACAGGTAC (.(((((....))))).), in series [1], the folding enthalpy was -13.2 kcal/mol. The Tm in series [2] came to 40.9 °C.
For GCACGACGAAAGTCTTGC (((.(((....))).))) the same measures were -35.8 kcal/mol and 53.7 °C.
On the same counts, the results for GCACGCACGAAAGTGTGC (((..(((....)))))) are -23.2 kcal/mol and 52.6 °C.
For GCACGCGAAAGCGACTGC ((((((....)))..))) the same measures were -12.6 kcal/mol and 43.8 °C.
On to GCACGCGAAAGCGATTGC ((((((....)))..))), for which the folding enthalpy in series [1] is -14.2 kcal/mol. Also, in series [2], the Tm is 45.9 °C.
On the same counts, the results for GCACGCGAAAGCGTCTGC ((((((....)))..))) are -11.1 kcal/mol and 47.4 °C.
With GCACGCGGAAACGCGCAC (..((((....))))..), the folding enthalpy in series [1] is -7.82 kcal/mol. In series [2], the Tm is 31.1 °C.
For GCACGCGGAAACGCGCGC ((.((((....)))).)) the same measures were -23.5 kcal/mol and 68.5 °C.
On the same counts, the results for GCACGGCCGAAAGGCTGC (((..(((....)))))) are -10 kcal/mol and 45.1 °C.
For GCACGGCGAAAGCAGCGC ((.(.((....)).).)) the same measures were -21.1 kcal/mol and 57.2 °C.
For GCACGGCGAAAGCATTGC (((..((....))..))), the folding enthalpy in series [1] was -16.6 kcal/mol. Besides, in series [2], the Tm was 39.9 °C.
For GCACGGCGAAAGCCACGC ((..(((....)))..)), the folding enthalpy in series [1] was -19.1 kcal/mol. For the same sequence, in series [2], the Tm came to 54.9 °C.
On the same counts, the results for GCACGGCGAAAGCCAGGC ((..(((....)))..)) are -14.9 kcal/mol and 55 °C.
GCACGGCGAAAGCCCGGC ((..(((....)))..)): in series [1], the folding enthalpy was -15.4 kcal/mol. Besides, in series [2], the Tm was 50.1 °C.
On the same counts, the results for GCACGGCGAAAGCCTGGC ((..(((....)))..)) are -15.2 kcal/mol and 51.7 °C.
With GCACGGCGAAAGCGATGC (((..((....))..))), the folding enthalpy in series [1] was -18.2 kcal/mol. For the same sequence, the Tm in series [2] turned out to be 47.2 °C.
For GCACGGGCGAAAGCCTGC (((..(((....)))))) the same measures were -12.7 kcal/mol and 45.2 °C.
On the same counts, the results for GCACGGGGAAACCCATGC (((.(((....))).))) are -29.5 kcal/mol and 47 °C.
GCACGGGGAAACCCGCGC ((.((((....)))).)): the folding enthalpy in series [1] was -36.1 kcal/mol. The Tm in series [2] is 58.4 °C.
On the same counts, the results for GCACGGGGAAACCCGTAC (.(((((....))))).) are -13.2 kcal/mol and 41.7 °C.
For GCACGTCGAAAGACTGC (((.(((....)))))) the same measures were -27.5 kcal/mol and 56.5 °C.
On the same counts, the results for GCACGTGGAAACACACGC ((..(((....)))..)) are -21.3 kcal/mol and 37.8 °C.
Turning to GCACGTGGAAACACATGC (((.(((....))).))), the folding enthalpy in series [1] is -31.9 kcal/mol. In addition, the Tm in series [2] is 45.1 °C.
On the same counts, the results for GCACGTGGAAACACGTAC (.(((((....))))).) are -14.2 kcal/mol and 44.1 °C.
For GCACTACGAAAGTACTGC (((.(((....))).))), the folding enthalpy in series [1] was -26.9 kcal/mol. In addition, the Tm in series [2] came out at 37.6 °C.
On the same counts, the results for GCACTCACGAAAGTGTGC (((..(((....)))))) are -23 kcal/mol and 48.7 °C.
For GCACTCGAAAGAGACTGC ((((((....)))..))) the same measures were -17 kcal/mol and 34.6 °C.
On the same counts, the results for GCACTCGAAAGAGCCTGC ((((((....)))..))) are -12.9 kcal/mol and 27.8 °C.
With GCACTCGAAAGAGGTGC ((((((....))).))), in series [1], the folding enthalpy was -29.1 kcal/mol. The Tm in series [2] amounted to 54.4 °C.
For the sequence GCACTCGAAAGAGTCTGC ((((((....)))..))), the folding enthalpy in series [1] is -19.2 kcal/mol. Further, the Tm in series [2] was determined as 40.1 °C.
For GCACTCGAAAGAGTGTGC ((((((....)))..))) the same measures were -20.1 kcal/mol and 63.8 °C.
On the same counts, the results for GCACTCGGAAACGGGTGC ((((.((....)).)))) are -51.6 kcal/mol and 59.5 °C.
For GCACTGCGAAAGCAAGGC ((..(((....)))..)) the same measures were -17.8 kcal/mol and 47.5 °C.
Regarding GCACTGCGAAAGCATAGC ((..(((....)))..)), the folding enthalpy in series [1] is -15.3 kcal/mol. For the same sequence, in series [2], the Tm came out at 35.6 °C.
